Results published in ChEMBL document CHEMBL5252538, “β-Lactam analogues of combretastatin A-4 prevent metabolic inactivation by glucuronidation in chemoresistant HT-29 colon cancer cells” (Eur J Med Chem, 2017).
Activity calls are given as the source filed them. No cut-off for these calls is given here.

Key:
[1] = system: Panel NCI-60 (60 carcinoma cell lines); assay: Antiproliferative activity against human panel NCI-60 (60 carcinoma cell lines) incubated for 72 hrs by SRB assay; format: functional; details: read-out: LC50 (the source's name)
[2] = Stability in phosphate buffer at pH 9 assessed as half life at 30 ug/ml measured for 24 hrs by analytical HPLC analysis; format: physicochemical; details: dose 30 µg/ml
Tubulin (Homo sapiens) [3] = target: T1, Tubulin (Homo sapiens) (UniProt P68371+Q9H4B7+P0DPH7+P68366+Q13509+Q71U36+P04350+Q3ZCM7+P07437+P68363+Q9BQE3+Q6PEY2+Q13885+Q9BVA1+Q9BUF5); assay: Induction of microtubule disruption in human HT-29 cells assessed as appearance of multiple micronucleus at 0.5 uM incubated for 16 hrs by immunofluorescence based confocal microscopic analysis; format: cell-based
Summary of the method: (§1)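 Fixed in 4% paraformaldehyde, permeabilised in 0.5% Triton X-100, blocked in 5% BSA, stained with anti-α-tubulin-FITC (DM1A, 1:100, 2 h) and Alexa Fluor 488, DAPI counterstain; confocal imaging, three occasions.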

HT-29 [4] = assay: Induction of cell cycle arrest in human HT-29 cells assessed as accumulation of cells in sub-G1 phase at 0.5 uM incubated for 72 hrs by RNase/PI staining based flow cytometry analysis (reference value: 6%); format: functional
Summary of the method: (§2)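 HT-29 treated with vehicle (0.1% ethanol v/v) or compound at 0.5 µM for 24, 48 and 72 h. Adherent plus detached cells collected, fixed overnight in ice-cold 70% ethanol at −20 °C, stained with PI (50 µg/mL) plus RNase A (50 µg/mL) 30 min at 37 °C. 10,000 cells analysed by flow cytometry at 488 nm; sub-G1, G0/G1, G2/M gated on DNA content; mean of three experiments.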

HT-29 [5] = assay: Induction of apoptosis in human HT-29 cells assessed as decrease in Mcl-1 protein expression at 0.1 to 1 uM incubated for 48 hrs by Western blot analysis; format: functional, cell-based; details: dose 0.1-1 µM
Summary of the method: (§3)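 HT-29 seeded at 1 × 10⁵ cells per T25 flask; left untreated, given vehicle (0.1% EtOH v/v) or compound at 0.1 or 1 µM for 48 h. Whole-cell lysates in RIPA with protease/phosphatase inhibitors, equal protein (BCA) on 12% SDS-PAGE, PVDF; probed for Mcl-1, PARP, Bax (1:1000), HRP secondary, ECL detection, GAPDH loading control; three independent occasions.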

[6] = Stability in phosphate buffer at pH 4 assessed as half life at 30 ug/ml measured for 24 hrs by analytical HPLC analysis; format: physicochemical; details: dose 30 µg/ml
HT-29 [7] = assay: Antiproliferative activity against combretastatin A-4 resistant human HT-29 cells assessed as inhibition of cell growth incubated for 72 hrs by SRB assay; format: functional, cell-based; details: HT-29, 72 h
Summary of the method: (§4)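 HT-29 (DMEM Glutamax, 10% FBS) seeded at 1 × 10⁴ cells/well, treated after 24 h with vehicle (1% ethanol v/v) or serial dilutions (eight concentrations) for 72 h; viability measured by sulforhodamine B protocol. Percent viability relative to vehicle control, IC50 from dose–response curves; mean of three experiments in triplicate.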

[8] = target: T2, Tubulin beta (Homo sapiens) (UniProt P68371+Q9H4B7+Q13509+P04350+Q3ZCM7+P07437+Q13885+Q9BVA1+Q9BUF5+A6NNZ2); assay: Binding affinity to colchicine binding site of beta-tubulin in human MCF7 cells assessed as inhibition of beta-tubulin-EBI adduct formation at 10 uM pretreated for 2 hrs followed by EBI addition and measured after 1.5 hrs by Western blot analysis; format: cell-based; details: time 3.5 hrs
Summary of the method: (§5)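 Cells seeded at 5 × 10⁴/well, grown overnight, treated with vehicle (0.1% ethanol v/v) or compound (10 µM) for 2 h, then EBI (100 µM) added for 1.5 h. Cells washed with ice-cold PBS, lysed in Laemmli buffer, run on SDS-PAGE, blotted and probed for β-tubulin to detect the faster-migrating β-tubulin–EBI adduct; GAPDH reprobe for loading; three independent experiments.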

HT-29 [9] = assay: Induction of cell cycle arrest in human HT-29 cells assessed as reduction in cells in G0 phase at 0.5 uM incubated for 72 hrs by RNase/PI staining based flow cytometry analysis; format: functional; summary of the method: as §2
HT-29 [10] = assay: Induction of apoptosis in human HT-29 cells assessed as increase in PARP cleavage at 0.1 uM incubated for 48 hrs by Western blot analysis; format: functional, cell-based; summary of the method: as §3
Tubulin (Homo sapiens) [11] = target: T1, Tubulin (Homo sapiens); assay: Induction of microtubule disruption in human MCF7 cells assessed as depolymerization of microtubules at 0.5 uM incubated for 16 hrs by immunofluorescence based confocal microscopic analysis; format: cell-based
Summary of the method: (§6)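 MCF-7 seeded at 1 × 10⁵ cells/mL on chamber slides, treated 16 h with vehicle (1% ethanol v/v), CA-4 (0.1 µM) or compounds (0.5 µM). Paraformaldehyde fixation (4%, 20 min), Triton X-100 permeabilisation, BSA block, anti-α-tubulin-FITC (DM1A) plus Alexa Fluor 488, DAPI mounting; confocal imaging with identical settings per experiment; three independent occasions.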

MCF7 [12] = assay: Induction of cell cycle arrest in human MCF7 cells assessed as accumulation of cells at sub-G1 phase at 0.5 uM incubated for 72 hrs by RNase/PI staining based flow cytometry analysis (reference value: 4%); format: functional
HT-29 [13] = assay: Antiproliferative activity against human HT-29 cells assessed as inhibition of cell growth incubated for 72 hrs by SRB assay; format: functional; summary of the method: as §4
HT-29 [14] = assay: Induction of cell cycle arrest in human HT-29 cells assessed as accumulation of cells at G2/M phase at 0.5 uM incubated for 72 hrs by RNase/PI staining based flow cytometry analysis relative to control; format: functional; summary of the method: as §2
Tubulin (Homo sapiens) [15] = target: T1, Tubulin (Homo sapiens); assay: Induction of microtubule disruption in human HT-29 cells assessed as complete loss of microtubule structure at 0.5 uM incubated for 16 hrs by immunofluorescence based confocal microscopic analysis; format: cell-based; summary of the method: as §1
[16] = Stability in phosphate buffer at pH 7.4 assessed as half life at 30 ug/ml measured for 24 hrs by analytical HPLC analysis; format: physicochemical; details: dose 30 µg/ml
HT-29 [17] = assay: Induction of cell cycle arrest in human HT-29 cells assessed as reduction in cells in S phase at 0.5 uM incubated for 72 hrs by RNase/PI staining based flow cytometry analysis; format: functional; summary of the method: as §2
[18] = target: T2, Tubulin beta (Homo sapiens); assay: Binding affinity to colchicine binding site of beta-tubulin in human HT-29 cells assessed as inhibition of beta-tubulin-EBI adduct formation at 10 uM pretreated for 2 hrs followed by EBI addition and measured after 1.5 hrs by Western blot analysis; format: cell-based; details: time 3.5 hrs; summary of the method: as §5
[19] = system: Panel NCI-60 (60 carcinoma cell lines); assay: Antiproliferative activity against human panel NCI-60 (60 carcinoma cell lines) assessed as inhibition of cell growth at 10 uM incubated for 72 hrs by SRB assay; format: functional, cell-based
MCF7 [20] = assay: Antiproliferative activity against […] human MCF7 cells assessed as inhibition of cell growth incubated for 72 hrs by alamar blue assay; format: functional, cell-based; details: MCF7, 72 h
Summary of the method: (§7)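 Cells seeded 24 h before treatment (HL-60 4 × 10⁴, MCF-7 5 × 10³ per well), then given medium, vehicle (1% ethanol v/v) or serial dilutions (eight concentrations) for 72 h. Alamar Blue (10% v/v) added for 3–5 h at 37 °C in the dark, fluorescence read at ex 530/em 590 nm. Viability expressed relative to vehicle (100%), IC50 from dose–response curves; three experiments in triplicate.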

Tubulin (Homo sapiens) [21] = target: T1, Tubulin (Homo sapiens); assay: Induction of microtubule disruption in human MCF7 cells assessed as inhibition of microtubule formation at 0.5 uM incubated for 16 hrs by immunofluorescence based confocal microscopic analysis; format: cell-based; summary of the method: as §6
MCF7 [22] = assay: Induction of cell cycle arrest in human MCF7 cells assessed as accumulation of cells at G2/M phase at 0.5 uM incubated for 24 hrs by RNase/PI staining based flow cytometry analysis (reference value: 24%); format: functional
Tubulin (Bos taurus) = Tubulin (Bos taurus) (UniProt Q6B856+Q862L2+Q862F3); assay: Inhibition of bovine tubulin polymerisation assessed as fold reduction in Vmax at 10 uM measured every 30 secs for 30 mins by spectrophotometric method relative to control; format: protein assay
HL-60 [23] = assay: Antiproliferative activity against human HL-60 cells assessed as inhibition of cell growth incubated for 72 hrs by SRB assay; format: functional
MCF7 [24] = assay: Antiproliferative activity against human MCF7 cells assessed as inhibition of cell growth incubated for 72 hrs by SRB assay; format: functional
HT-29 [25] = assay: Induction of apoptosis in human HT-29 cells assessed as upregulation of Bax protein expression at 0.1 to 1 uM incubated for 48 hrs by Western blot analysis; format: functional, cell-based; details: dose 0.1-1 µM; summary of the method: as §3
HL-60 [26] = assay: Antiproliferative activity against […] human HL-60 cells assessed as inhibition of cell growth incubated for 72 hrs by alamar blue assay; format: functional, cell-based; details: HL-60, 72 h; summary of the method: as §7
Tubulin (Homo sapiens) [27] = target: T1, Tubulin (Homo sapiens); assay: Induction of microtubule disruption in human MCF7 cells assessed as shrunken spindle shaped microtubule formation at 0.5 uM incubated for 16 hrs by immunofluorescence based confocal microscopic analysis; format: cell-based; summary of the method: as §6
HT-29 [28] = assay: Induction of cell cycle arrest in human HT-29 cells assessed as accumulation of cells at G2/M phase at 1 uM incubated for 24 hrs by RAase A/PI staining based flow cytometry analysis (reference value: 16%); format: functional
HT-29 [29] = assay: Induction of cell cycle arrest in human HT-29 cells assessed as accumulation of cells at G0/G1 phase at 1 uM incubated for 24 hrs in presence of 2,3-bis(amino((2aminophenyl)thio)methylene)succinonitrile by RAase A/PI staining based flow cytometry analysis (reference value: 57%); format: functional
HT-29 [30] = assay: Induction of cell cycle arrest in human HT-29 cells assessed as accumulation of cells at G0/G1 phase at 1 uM incubated for 24 hrs by RAase A/PI staining based flow cytometry analysis (reference value: 57%); format: functional
HT-29 [31] = assay: Induction of cell cycle arrest in human HT-29 cells assessed as accumulation of cells at G2/M phase at 1 uM incubated for 24 hrs in presence of 2,3-bis(amino((2-aminophenyl)thio)methylene)succinonitrile by RAase A/PI staining based flow cytometry analysis (reference value: 16%); format: functional
Tubulin (Homo sapiens) [32] = target: T1, Tubulin (Homo sapiens); assay: Induction of microtubule disruption in human HT-29 cells assessed as effect on microtubule organization at 1 uM incubated for 16 hrs by immunofluorescence based confocal microscopic analysis; format: cell-based

SMILES	CC50 [1] [µM]	half-life at 30 ug/ml [2] [h]	Activity (HT-29 [5])	half-life at 30 ug/ml [6] [h]	IC50 (HT-29 [7]) [µM]	inhibition [8]	Activity (HT-29 [10])	Activity (Tubulin (Homo sapiens) [11])	Activity (MCF7 [12]) [%]	GI50 (HT-29 [13]) [µM]	half-life at 30 ug/ml [16] [h]	inhibition [19]	IC50 (MCF7 [20]) [µM]	Activity (Tubulin (Homo sapiens) [21])	Activity (MCF7 [22]) [%]	fold change (FC) (Tubulin (Bos taurus))	GI50 (HL-60 [23]) [µM]	GI50 (MCF7 [24]) [µM]	Activity (HT-29 [25])	IC50 (HL-60 [26]) [µM]	also measured
COc1cc(N2C(=O)C(O)C2c2ccc(SC)cc2)cc(OC)c1OC (racemic)	> 100	16	Active	16	0.015	Active	Active	Active	12	< 0.01	> 24	Active	0.005	Active	70	3.5	< 0.01	< 0.01	Active	0.015	Activity (Tubulin (Homo sapiens) [3]): Active; Activity (HT-29 [4]): 15%; Activity (HT-29 [9]): Active; Activity (HT-29 [14]): 68%; Activity (Tubulin (Homo sapiens) [15]): Active; Activity (HT-29 [17]): Active; inhibition [18]: Active; Activity (Tubulin (Homo sapiens) [27]): Active
COc1cc(N2C(=O)C(c3ccccc3)C2c2ccc(SC)cc2)cc(OC)c1OC (racemic)	> 100	8	Active	10	0.056	–	Active	Active	11	0.032	15	Active	0.065	Active	65	3.4	0.023	0.035	Active	0.059	Activity (Tubulin (Homo sapiens) [27]): Active
COc1ccc(/C=C\c2cc(OC)c(OC)c(OC)c2)cc1O [COMBRETASTATIN A4]	–	–	–	–	4.17	Active	–	–	–	–	–	–	0.0035	–	–	2	–	–	–	0.0019	Activity (HT-29 [28]): 15%; Activity (HT-29 [29]): 14%; Activity (HT-29 [30]): 52%; Activity (HT-29 [31]): 50%; Activity (Tubulin (Homo sapiens) [32]): inactive
